Results of several laboratories.
Protocols differ between the studies behind these lines.
Target: Mitotic checkpoint serine/threonine-protein kinase BUB1 (BUB1, Homo sapiens, UniProt O43683)

Compound | effect on | technique | tested at | remaining binding
COc1cnc(Nc2cccc(S(N)(=O)=O)c2)nc1N1CCN(c2ccccc2)CC1 | binding | competition with immobilised ligand | 1 µM | 69%
O=C(NCCCN1CCOCC1)c1ccc(Nc2nccc(-c3cc4ccccc4s3)n2)cc1 | binding | competition with immobilised ligand | 1 µM | 72%
N[C@@H]1CCN(c2nccc(-c3cnn4ncccc34)n2)C1 | binding |  | 1 µM | 93%
O=C(c1ccc(Nc2ncc(Cl)c(-c3cc4ccccc4s3)n2)cc1)N1CCC(N2CCCC2)CC1 | binding | competition with immobilised ligand | 1 µM | 53%
C[C@@H](c1ccc(-n2cnc3c(N)ncnc32)cc1)N1CCc2nn(C)c(Cc3ccccc3)c2C1=O | binding | competition with immobilised ligand | 0.1 µM | 91%
CC(=O)C1=C(C)N(c2cccc(C(F)(F)F)c2)C(=O)N[C@@H]1c1ccc(C#N)nc1 | cell-free assay | competition with immobilised ligand | 1 µM | 100%
Cc1cnc(Nc2ccc(C(=O)N3CCC(N4CCCC4)CC3)cc2)nc1-c1cc2ccccc2s1 | binding | competition with immobilised ligand | 1 µM | 39%
CNC(=O)[C@@H]1CC[C@@H](n2c(-c3ccc4cnccc4c3)nc3ccc(C(=O)NCc4cccc(C(N)=O)c4)cc32)C1 | binding | competition with immobilised ligand | 1 µM | 100%
CN(C)c1ncc(F)c(-c2cnn3ncccc23)n1 | binding |  | 1 µM | 100%
C[C@@]1(Cc2ccc(C#N)cc2)C(=O)N(c2cc(Cl)cc(Cl)c2)c2ncc(C(=O)NC3(c4nc(C5CCC5)no4)CC3)n21 | cell-free assay | competition with immobilised ligand | 1 µM | 100%
c1cnn2ncc(-c3ccnc(N4CCC45COC5)n3)c2c1 | binding |  | 1 µM | 46%
CCOCCn1cc(C(=O)Nc2ccc(-n3nc(-c4cccnc4)cc3C(F)(F)F)cn2)ccc1=O | cell-free assay | competition with immobilised ligand | 1 µM | 79%
Nc1ncc2c(n1)-c1c([nH]c3ccc(C#CC4CC4)cc13)CCCC2 | binding | competition with immobilised ligand | 1 µM | 78%
C[C@@H]1CCN(c2nccc(-c3cnn4ncccc34)n2)C1 | binding |  | 1 µM | 71%
CN([C@@H]1CCc2c(CC(=O)O)c3ccccc3n2C1)S(=O)(=O)c1ccc(F)cc1 | cell-free assay | competition with immobilised ligand | 1 µM | 79%
O=C(NCC1CCOCC1)c1n[nH]cc1NC(=O)c1c(F)cccc1F | binding | competition with immobilised ligand | 1 µM | 71%
F[C@@H]1CCN(c2nccc(-c3cnn4ncccc34)n2)C1 | binding |  | 1 µM | 72%
CNCc1ccccc1-c1csc([C@@H](C)Nc2nc(C)nc3cc(OC)c(OC)cc23)c1 | cell-free assay | competition with immobilised ligand | 1 µM | 100%
CN(CCCC(F)(F)F)c1nccc(-c2cnn3ncccc23)n1 | binding |  | 1 µM | 91%
CCc1ccccc1C(=O)Nc1n[nH]c2c(C)c(F)c(C3C(C#N)=C(C)N(C)C(C)=C3C#N)cc12 | cell-free assay | competition with immobilised ligand | 1 µM | 100%
CC1CCCN1c1nccc(-c2cnn3ncccc23)n1 (stereo not shown) | binding |  | 1 µM | 100%
Cc1nc(Cc2cccc(C(F)(F)F)c2)sc1-c1ccc(C(N)=O)nc1 | cell-free assay | competition with immobilised ligand | 1 µM | 100%
